Assay results as given in ChEMBL document CHEMBL1629690, “Development of hexadecyloxypropyl tenofovir (CMX157) for treatment of infection caused by wild-type and nucleoside/nucleotide-resistant HIV” (Antimicrob Agents Chemother, 2010).

Assays:
PBMC [1] = test: Cellular uptake in human PBMC at 10 uM after 24 hrs by MS/MS analysis; format: ADME, cell-based
Procedure, shortened: (§1)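 Human PBMCs, unstimulated or PHA/IL-2-stimulated, at 2 × 10^6 cells/ml in RPMI 1640 with 15% FBS, exposed 24 h at 37°C to final 0.01, 0.1, 1.0 or 10 μM of the prodrug, or 1.0 or 10 μM tenofovir. After cold saline washes the cells were counted and 1 × 10^7-cell pellets made. TFV, TFV-MP and TFV-PP were measured by ion-pairing LC with positive-ion electrospray MS as pmol/10^6 cells.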

[2] = Cytotoxicity against human ME180 cells after 24 hrs by XTT assay; format: cell-based; settings: me-180, 24 h
Procedure, shortened: (§2)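 Six-concentration growth-inhibition test: 10 to 0.032 μM for the prodrug and TDF, up to 100 μM for TFV, with Triton X-100 run in parallel. Cell lines were split 1:2 the day before and seeded at 5 × 10^3 to 2 × 10^4 cells/well, with adherent lines left overnight. Dendritic cells were derived with GM-CSF/IL-4 for 7 days, then LPS 10 ng/ml for 2 days. Viability was read by XTT.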

PBMC [3] = test: Cytotoxicity against PHA/IL-2-stimulated human PBMC after 24 hrs by XTT assay; format: cell-based; procedure, shortened: as §2
HepG2 = test: Cytotoxicity against human HepG2 cells after 24 hrs by XTT assay; format: cell-based; settings: hepg2, 24 h; procedure, shortened: as §2
PBMC [4] = test: Cellular uptake in PHA/IL-2-stimulated human PBMC at 1 uM assessed as TFV-monophosphate level after 24 hrs by MS/MS analysis; format: ADME, cell-based
Procedure, shortened: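 PHA-stimulated (4 μg/ml PHA, 48 to 72 h; 20 U/ml rhIL-2) human PBMCs at 2 × 10^6 cells/ml in RPMI 1640 with 15% FBS, given tenofovir or prodrug (final 0.01 to 10 μM) for 24 h at 37°C. Cells washed three times in cold 0.9% NaCl, counted, and 1 × 10^7 cell aliquots pelleted. TFV, TFV-MP and TFV-PP were separated by ion-pairing reverse-phase LC and detected by positive-ion electrospray MS. Output is pmol per 10^6 cells.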

CEM-SS = test: Cytotoxicity against human CEM-SS cells after 24 hrs by XTT assay; format: cell-based; procedure, shortened: as §2
[5] = Cytotoxicity against human dendritic cells after 24 hrs by XTT assay; format: cell-based; procedure, shortened: as §2
PBMC [6] = test: Cellular uptake in human PBMC at 1 uM assessed as TFV-diphosphate level after 24 hrs by MS/MS analysis; format: ADME, cell-based; procedure, shortened: as §1
[7] = test system: Human immunodeficiency virus 1; test: Antiviral activity against HIV1 subtype F isolate 93BR020 infected in human PBMC after 48 to 72 hrs by MTS assay; format: functional, organism-based; settings: Human immunodeficiency virus 1, isolate 93BR020
Procedure, shortened: (§3)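 Fresh donor PBMCs, HIV- and HBV-seronegative, were stimulated with 4 μg/ml PHA for 48 to 72 h and kept on 20 U/ml rhIL-2. Cells pooled from at least two donors were seeded at 5 × 10^4 per well and infected at MOI ~0.1. Nine compound concentrations were run in triplicate wells for 7 days.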

[8] = test system: Human immunodeficiency virus 1; test: Antiviral activity against HIV1 subtype G isolate JV1083 infected in human PBMC after 48 to 72 hrs by MTS assay; settings: Human immunodeficiency virus 1, isolate JV1083
[9] = test system: Human immunodeficiency virus 1; test: Antiviral activity against HIV1 group O isolate BCF02 infected in human PBMC after 48 to 72 hrs by MTS assay; format: functional, organism-based; settings: Human immunodeficiency virus 1, isolate BCF02; procedure, shortened: as §3
[10] = test system: Human immunodeficiency virus 1; test: Antiviral activity against HIV1 isolate JR-CSF infected in human PBMC after 48 to 72 hrs by MTS assay; format: functional; settings: Human immunodeficiency virus 1, JRCSF ISOLATE
Procedure, shortened: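 This is the PHA/IL-2 PBMC assay run with JR-CSF preincubated with 8 × 10^6 pooled cells for 1 h at 37°C. Cells were then spinoculated at 200 × g for 1 h and held 2 h more. Infected cells (2.5 × 10^4) were added, without virus washout, to wells holding uninfected PBMCs and compound. Medium had 15% FBS, plus 0, 10, 15, 20 or 30% human serum.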

[11] = test system: Human immunodeficiency virus 1; test: Antiviral activity against HIV1 group O isolate BCF01 infected in human PBMC after 48 to 72 hrs by MTS assay; format: functional, organism-based; settings: Human immunodeficiency virus 1, isolate BCF01; procedure, shortened: as §3
PBMC [12] = test: Cellular uptake in human PBMC at 0.1 uM assessed as TFV-diphosphate after 24 hrs by MS/MS analysis; format: ADME, cell-based; procedure, shortened: as §1
PBMC [13] = test: Cellular uptake in human PBMC at 1 uM assessed as TFV level after 24 hrs by MS/MS analysis; format: ADME, cell-based; procedure, shortened: as §1
[14] = test system: Human immunodeficiency virus 1; test: Antiviral activity against HIV1 subtype E isolate CMU08 infected in human PBMC after 48 to 72 hrs by MTS assay; format: functional, organism-based; settings: Human immunodeficiency virus 1, isolate CMU08; procedure, shortened: as §3
PBMC [15] = test: Cellular uptake in human PBMC at 0.1 uM assessed as TFV level after 24 hrs by MS/MS analysis; format: ADME, cell-based; procedure, shortened: as §1
[16] = test system: Human immunodeficiency virus 1; test: Antiviral activity against HIV1 subtype A isolate 92UG029 infected in human PBMC after 48 to 72 hrs by MTS assay; format: functional, organism-based; settings: Human immunodeficiency virus 1, isolate 92UG029; procedure, shortened: as §3
[17] = test system: Human immunodeficiency virus 1; test: Antiviral activity against HIV1 subtype B isolate ADA infected in human MDM […] by MTS assay; format: functional, organism-based; settings: Human immunodeficiency virus 1, isolate ADA
PBMC [18] = test: Cellular uptake in PHA/IL-2-stimulated human PBMC at 0.1 uM assessed as TFV level after 24 hrs by MS/MS analysis; format: ADME, cell-based; settings: BLD = below limit of detection
Procedure, shortened: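 PHA/IL-2-stimulated PBMCs at 2 × 10^6 cells/ml (5 × 10^7 per flask) were exposed for 24 h at 37°C. Cells were washed three times in cold 0.9% NaCl and counted by trypan blue. Aliquots of 1 × 10^7 cells were pelleted. TFV, TFV-MP and TFV-PP were separated by ion-pairing reverse-phase gradient LC and detected by positive electrospray. Results are given as pmol/10^6 cells.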

[19] = test system: Human immunodeficiency virus 1; test: Antiviral activity against HIV1 subtype G isolate G3 infected in human PBMC after 48 to 72 hrs by MTS assay; format: functional, organism-based; settings: Human immunodeficiency virus 1, isolate G3; procedure, shortened: as §3
[20] = test system: Human immunodeficiency virus 1; test: Antiviral activity against HIV1 subtype A isolate 92UG037 infected in human MDM […] by MTS assay; format: functional, organism-based; settings: Human immunodeficiency virus 1, isolate 92UG037
[21] = test system: Human immunodeficiency virus 1; test: Antiviral activity against HIV1 subtype F isolate 93BR019 infected in human PBMC after 48 to 72 hrs by MTS assay; format: functional, organism-based; settings: Human immunodeficiency virus 1, isolate 93BR019; procedure, shortened: as §3
[22] = test system: Human immunodeficiency virus 1; test: Antiviral activity against HIV1 subtype B isolate ADA infected in human PBMC after 48 to 72 hrs by MTS assay; format: functional, organism-based; settings: Human immunodeficiency virus 1, isolate ADA; procedure, shortened: as §3
[23] = test system: Human immunodeficiency virus 1; test: Antiviral activity against HIV1 isolate JR-CSF infected in human PBMC after 48 to 72 hrs by MTS assay in presence of 100% human serum; format: functional; settings: Human immunodeficiency virus 1, JRCSF ISOLATE
Procedure, shortened: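 The value is an estimate for 100% human serum, extrapolated from JR-CSF EC50s measured in PHA/IL-2 PBMCs. Those assays used a virus preincubation/spinoculation step and contained 0 to 30% human serum on top of 15% FBS.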

PBMC [24] = test: Cellular uptake in human PBMC at 0.01 uM assessed as TFV-monophosphate after 24 hrs by MS/MS analysis; format: ADME, cell-based; settings: BLD = below limit of detection; procedure, shortened: as §1

Compound | Activity [2] | Activity (PBMC [3]) | Activity (HepG2) | Activity (CEM-SS) | Activity [5] | Drug uptake (PBMC [6]) [pmol/10^6 cells] | EC50 [7] [nM] | EC50 [8] [nM] | EC50 [9] [nM] | EC50 [14] [nM] | EC50 [16] [nM] | EC50 [17] [nM] | EC50 [19] [nM] | EC50 [20] [nM] | EC50 [21] [nM] | further results
C[C@H](Cn1cnc2c(N)ncnc21)OCP(=O)(O)O [TENOFOVIR ANHYDROUS] | Non-toxic | Non-toxic | Non-toxic | Non-toxic | Non-toxic | 0.05 |  |  |  |  |  |  |  |  |  | Drug uptake (PBMC [1]): 0.11 pmol/10^6 cells; Drug uptake (PBMC [4]; BLD = below limit of detection): BLD
CCCCCCCCCCCCCCCCOCCCOP(=O)(O)CO[C@H](C)Cn1cnc2c(N)ncnc21 [TENOFOVIR EXALIDEX] | Non-toxic | Non-toxic | Non-toxic | Non-toxic | Non-toxic | 0.22 | 2.7 | 2.2 | 5 | 2.3 | 3.3 | 3.1 | 2.2 | 1.3 | 2.7 | EC50 [10]: 1.5 nM; Drug uptake (PBMC [4]): 0.3 pmol/10^6 cells; EC50 [11]: 5 nM; Drug uptake (PBMC [12]): 0.07 pmol/10^6 cells; Drug uptake (PBMC [13]): 0.07 pmol/10^6 cells; Drug uptake (PBMC [15]): 0.05 pmol/10^6 cells; Drug uptake (PBMC [18]): BLD; EC50 [22]: 1.5 nM; EC50 [23]: 53 nM; Drug uptake (PBMC [24]): BLD
Cc1cn([C@H]2C[C@H](N=[N+]=[N-])[C@@H](CO)O2)c(=O)[nH]c1=O [ZIDOVUDINE] |  |  |  |  |  |  | 9.6 | 4.7 | 1.7 | 5.5 | 14 | 2.7 | 4.7 | 1.3 | 9.6 | 
